Experimental data: ChEMBL document CHEMBL1649256, “Comparison of assessment of oxygen consumption, Etest, and CLSI M38-A2 broth microdilution methods for evaluation of the susceptibility of Aspergillus fumigatus to posaconazole” (2009)
In brackets after ≈: the same amount, converted by molar mass.

What was measured:
Format in all cases: functional
Aspergillus fumigatus [1] = experiment: Antimicrobial activity against Aspergillus fumigatus isolate 7 after 24 hrs by Etest; details: isolate 7, 24 h
Aspergillus fumigatus [2] = experiment: Antimicrobial activity against Aspergillus fumigatus isolate 15 after 24 hrs by Etest; details: isolate 15, 24 h
Summary of the method: (§1)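 Posaconazole Etest strips placed on RPMI 1640 agar with 2% glucose, pH 7.0, and run per the strip maker's instructions. Incubation at 35°C, with the MIC read at 24 h and at 48 h.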

Aspergillus fumigatus [3] = experiment: Antimicrobial activity against Aspergillus fumigatus isolate 24 after 24 hrs by Etest; details: isolate 24, 24 h
Summary of the method: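 Etest strips on RPMI 1640 agar with 2% glucose, pH 7.0, run per manufacturer's instructions. Incubated at 35°C; MIC read at 24 h.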

Aspergillus fumigatus [4] = experiment: Antimicrobial activity against Aspergillus fumigatus isolate 32 after 24 hrs by Etest; details: isolate 32, 24 h
Summary of the method: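 Posaconazole Etest strips on RPMI 1640 agar with 2% glucose, pH 7.0, run per the strip maker's instructions. Incubated at 35°C. MIC read at 24 h and at 48 h, matching the time in each line.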

Aspergillus fumigatus [5] = experiment: Antimicrobial activity against Aspergillus fumigatus isolate 12 after 48 hrs by Etest; details: isolate 12, 48 h; summary of the method: as §1
Aspergillus fumigatus [6] = experiment: Antimicrobial activity against Aspergillus fumigatus isolate 29 after 48 hrs by Etest; details: isolate 29, 48 h
Summary of the method: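 Etest strips on RPMI 1640 agar with 2% glucose, pH 7.0, run per manufacturer's instructions. Incubated at 35°C; MIC read at 48 h.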

Aspergillus fumigatus [7] = experiment: Antimicrobial activity against Aspergillus fumigatus isolate 44 after 48 hrs by Etest; details: isolate 44, 48 h
Aspergillus fumigatus [8] = experiment: Antimicrobial activity against Aspergillus fumigatus isolate 47 after 48 hrs by Etest; details: isolate 47, 48 h
Aspergillus fumigatus [9] = experiment: Antimicrobial activity against Aspergillus fumigatus isolate 6 by oxygen consumption method
Aspergillus fumigatus [10] = experiment: Antimicrobial activity against Aspergillus fumigatus isolate 28 by oxygen consumption method
Summary of the method: (§2)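 Conidial suspension in RPMI 1640 broth, 1.5 ml, with two drug concentrations (0.25 and 2 μg/ml). Tubes agitated 12 h at 37°C in a biological oxygen monitor. Available oxygen monitored continuously and quantified to assign the MIC.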

Aspergillus fumigatus [11] = experiment: Antimicrobial activity against Aspergillus fumigatus isolate 31 by oxygen consumption method; summary of the method: as §2
Aspergillus fumigatus [12] = experiment: Antimicrobial activity against Aspergillus fumigatus isolate 35 by oxygen consumption method
Summary of the method: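 Conidial suspension in RPMI 1640 broth, tested at two posaconazole levels (0.25 and 2 μg/ml). Agitated for 12 h at 37°C in a biological oxygen monitor. MIC derived from continuous monitoring and quantification of the available oxygen.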

Aspergillus fumigatus [13] = experiment: Antimicrobial activity against Aspergillus fumigatus isolate 6 by CLSI M38-A2 broth microdilution method
Aspergillus fumigatus [14] = experiment: Antimicrobial activity against Aspergillus fumigatus isolate 14 by CLSI M38-A2 broth microdilution method
Summary of the method: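 Posaconazole broth microdilution follows CLSI M38-A2. The MIC is the lowest concentration with no visible growth at 48 h. Candida parapsilosis ATCC 22019 and Candida krusei ATCC 6258 were included as QC strains in every run.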

Aspergillus fumigatus [15] = experiment: Antimicrobial activity against Aspergillus fumigatus isolate 22 by CLSI M38-A2 broth microdilution method
Summary of the method: (§3)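 Reference broth microdilution per CLSI M38-A2. MIC read as absence of visible growth at 48 h. C. parapsilosis ATCC 22019 and C. krusei ATCC 6258 QC strains run in each test session.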

Aspergillus fumigatus [16] = experiment: Antimicrobial activity against Aspergillus fumigatus isolate 23 by CLSI M38-A2 broth microdilution method; summary of the method: as §3
Aspergillus fumigatus [17] = experiment: Antimicrobial activity against Aspergillus fumigatus isolate 29 by CLSI M38-A2 broth microdilution method; summary of the method: as §3

Q: Which results are given for CC[C@@H]([C@H](C)O)n1ncn(-c2ccc(N3CCN(c4ccc(OC[C@@H]5CO[C@@](Cn6cncn6)(c6ccc(F)cc6F)C5)cc4)CC3)cc2)c1=O [POSACONAZOLE]?
A: MIC (Aspergillus fumigatus [1]): 0.25 µg/mL (≈ 0.357 µM); MIC (Aspergillus fumigatus [2]): 0.06 µg/mL (≈ 0.0856 µM); MIC (Aspergillus fumigatus [3]): 0.125 µg/mL (≈ 0.178 µM); MIC (Aspergillus fumigatus [4]): 0.25 µg/mL (≈ 0.357 µM); MIC (Aspergillus fumigatus [5]): 0.5 µg/mL (≈ 0.713 µM); MIC (Aspergillus fumigatus [6]): 0.25 µg/mL (≈ 0.357 µM); MIC (Aspergillus fumigatus [7]): 0.06 µg/mL (≈ 0.0856 µM); MIC (Aspergillus fumigatus [8]): ≤ 0.03 µg/mL; MIC (Aspergillus fumigatus [9]): ≤ 0.25 µg/mL; MIC (Aspergillus fumigatus [10]): ≤ 0.25 µg/mL; MIC (Aspergillus fumigatus [11]): ≤ 0.25 µg/mL; MIC (Aspergillus fumigatus [12]): ≤ 0.25 µg/mL; MIC (Aspergillus fumigatus [13]): 0.125 µg/mL (≈ 0.178 µM); MIC (Aspergillus fumigatus [14]): 0.125 µg/mL (≈ 0.178 µM); MIC (Aspergillus fumigatus [15]): 0.125 µg/mL (≈ 0.178 µM); MIC (Aspergillus fumigatus [16]): 0.125 µg/mL (≈ 0.178 µM); MIC (Aspergillus fumigatus [17]): 0.125 µg/mL (≈ 0.178 µM)
